These results are taken from paper PMC6733178 (ACS Omega, 2019).

Values after ≈ are worked out from the molar mass of the structure shown.

Assay [1] concerns S. aureus ATCC 25923 (Sa). The assay is described as follows: MIC, broth microdilution with resazurin. In kind it is cell-based, Staphylococcus aureus. To be noted: for MIC: Staphylococcus aureus, ATCC25923, read-out: MIC Values Sa. The method, boiled down:
(§1)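 CLSI broth microdilution. Strains were grown overnight at 35 °C on TSA or TSA with 5% sheep blood. Colonies were suspended in 0.9% saline to 0.5 McFarland, then diluted 1:100 in Mueller Hinton broth (about 1 × 10^6 CFU/mL). Test compound (2 mg/mL DMSO stock) was serially diluted 1:2 from 50 µg/mL final. Resazurin was added at 8 µg/mL final, and plates were incubated 35 °C for 20–24 h and read visually. MIC is the lowest concentration without the resazurin colour change. Each plate carried untreated, DMSO and antibiotic controls.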

Assay [2] relates to S. aureus ATCC 33592 (Sa92). As to the kind of experiment: MIC, broth microdilution with resazurin. To be noted: for MIC: Staphylococcus aureus, ATCC33592, read-out: MIC Values Sa92. In kind it is cell-based, Staphylococcus aureus. In short, it runs like this:
as §1

Assay [3] deals with S. aureus ATCC 700699 (Sa99). As to the kind of experiment: MIC, broth microdilution with resazurin. The format is cell-based, Staphylococcus aureus. To be noted: for MIC: Staphylococcus aureus, ATCC700699, read-out: MIC Values Sa99. The method, boiled down: as §1
Assay [4] has as its system S. aureus ATCC 33591 (Sa91). The assay is described as follows: MIC, broth microdilution with resazurin. In kind it is cell-based, Staphylococcus aureus. To be noted: for MIC: Staphylococcus aureus, ATCC33591, read-out: MIC Values Sa91. The method, boiled down:
as §1

Assay [5] has as its system B. subtilis ATCC 6623 (Bs). As to the kind of experiment: MIC, broth microdilution with resazurin. In kind it is cell-based. As to conditions: NA = No Activity.
Assay [6] has as its system S. aureus BAA-2312 (Sa12). As to the kind of experiment: MIC, broth microdilution with resazurin. In kind it is cell-based, Staphylococcus aureus. To be noted: for MIC: Staphylococcus aureus, BAA2312, read-out: MIC Values Sa12. In short, it runs like this: as §1
Assay [7] has as its system S. epidermidis 700296 (Se). The assay is described as follows: MIC, broth microdilution with resazurin. In kind it is cell-based. As to conditions: for MIC: Staphylococcus epidermidis, read-out: MIC Values Se.
Assay [8] has as its system human embryonic kidney (HEK293) cell line. The assay is described as follows: In vitro cytotoxicity, resazurin viability. To be noted: HEK293, 24 h incubation. The format is cell-based. The method, boiled down: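 HEK293 cells were counted and seeded at 4000 per well. Test compound was serially diluted from 50 µg/mL, added in triplicate, and incubated 24 h. Resazurin (5%) was then added, and plates were incubated 4 and 6 h before reading. Viability was read as fluorescence at 544 nm excitation and 590 nm emission.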

The subject of assay [9] is A. baumannii ATCC 747 (Ab47). As to the kind of experiment: MIC, broth microdilution with resazurin. The format is cell-based, Acinetobacter baumannii. To be noted: for MIC: Acinetobacter baumannii, ATCC747, read-out: MIC Ab47. In short, it runs like this: as §1
The subject of assay [10] is three strains of A. baumannii. As to the kind of experiment: MIC summarised in the text over the three A. baumannii strains. In kind it is cell-based, Acinetobacter baumannii. In short, it runs like this: as §1
In assay [11] the test system is A. baumannii ATCC 19606 (Type Strain, AB06). The assay is described as follows: MIC, broth microdilution with resazurin. In kind it is cell-based, Acinetobacter baumannii. As to conditions: for MIC: Acinetobacter baumannii, ATCC19606, read-out: MIC Ab06. In short, it runs like this:
as §1

Assay [12] has as its system tested Gram-positive strains (S. aureus incl. MRSA, S. epidermidis, B. subtilis). As to the kind of experiment: MIC summarised in the text over the tested Gram-positive strains. The format is cell-based.
For assay [13], the system named is A. baumannii ATCC 19606. As to the kind of experiment: SYTO-9/propidium iodide. The format is cell-based, Acinetobacter baumannii. As to conditions: compared with positive control Colistin 6.25 μg/mL.
Assay [14] has as its system A. baumannii ATCC BAA-1605 (Ab05). The assay is described as follows: MIC, broth microdilution with resazurin. The format is cell-based, Acinetobacter baumannii. To be noted: NA = No Activity. In short, it runs like this: as §1
[15] abbreviates: antibiotic-resistant strain, NA = No Activity.

In the case of “4-[4-[(2,2-Dibenzylhydrazino)methyl]-3-(3-fluorophenyl)pyrazol-1-yl]benzoic Acid [Compound 7]”, the “MIC Values Sa” value in [1] (antibiotic susceptible strain, NA = No Activity) was found to be 12.5 µg/mL. In addition, the “MIC Values Sa92” value in assay [2] (setting [15]) is 3.125 µg/mL. Moreover, the “MIC Values Sa99” value in assay [3] (setting [15]) was determined as 3.125 µg/mL. Also, the “MIC Values Sa91” value in assay [4] (setting [15]) is 6.25 µg/mL. In addition, the “MIC Values Bs” value in [5] was 1.56 µg/mL. In assay [6] (setting [15]), the “MIC Values Sa12” value was determined as 6.25 µg/mL.

Take `O=C(O)c1ccc(-n2cc(/C=N/N(c3ccccc3)c3ccccc3)c(-c3cccc(F)c3)n2)cc1` [Compound 5, 4-[4-[(E)-(Diphenylhydrazono)methyl]-3-(3-fluorophenyl)pyrazol-1-yl]benzoic Acid]: the MIC was 3.12 µg/mL (≈ 6.56 µM) in assay [1]; 0.78 µg/mL (≈ 1.64 µM) in assay [2]; 1.56 µg/mL (≈ 3.27 µM) in assay [3]; 3.12 µg/mL (≈ 6.56 µM) in [4]; 3.12 µg/mL (≈ 6.56 µM) in assay [7]; 3.12 µg/mL (≈ 6.56 µM) in assay [6]. For the same compound, in assay [8], the IC50 entry is listed as “High IC50 values”.

For `O=C(O)c1ccc(-n2cc(/C=N/Nc3cccc(Cl)c3)c(-c3cccc(F)c3)n2)cc1` [Compound 8, 4-[4-[(E)-[(3-Chlorophenyl)hydrazono]methyl]-3-(3-fluorophenyl)pyrazol-1-yl]benzoic Acid], the MIC stood at 12.5 µg/mL (≈ 28.7 µM) in [9]; 6.25 µg/mL (≈ 14.4 µM) in [1]; 6.25 µg/mL (≈ 14.4 µM) in assay [2]; 3.12 µg/mL (≈ 7.19 µM) in [3]; 12.5 µg/mL (≈ 28.7 µM) in assay [4]; 12.5 µg/mL (≈ 28.7 µM) in assay [7]. For the same compound, the figures for the MIC in [6] and in assay [11] were 12.5 µg/mL (≈ 28.7 µM) and 6.25 µg/mL (≈ 14.4 µM), respectively. For the same compound, the “activity against A. baumannii strains (in words)” value in [10] is on record as “moderate activity”.

On to `O=C(O)c1ccc(-n2cc(/C=N/Nc3cccc(Br)c3)c(-c3cccc(F)c3)n2)cc1` [Compound 9, 4-[4-[(E)-[(3-Bromophenyl)hydrazono]methyl]-3-(3-fluorophenyl)pyrazol-1-yl]benzoic Acid], for which the MIC in assay [9] turned out to be 12.5 µg/mL (≈ 26.1 µM); in assay [1], 12.5 µg/mL (≈ 26.1 µM); in assay [2] it was 6.25 µg/mL (≈ 13 µM); in assay [3], 3.12 µg/mL (≈ 6.52 µM); in assay [4], 12.5 µg/mL (≈ 26.1 µM); in assay [7], 12.5 µg/mL (≈ 26.1 µM). Besides, the MIC in assay [6] was found to be 12.5 µg/mL (≈ 26.1 µM); in assay [11], 6.25 µg/mL (≈ 13 µM). Further, the “activity against A. baumannii strains (in words)” value in assay [10] is recorded as “moderate activity”.

Turning to `O=C(O)c1ccc(-n2cc(/C=N/Nc3ccc(Br)cc3)c(-c3cccc(F)c3)n2)cc1` [Compound 10, 4-[4-[(E)-[(4-Bromophenyl)hydrazono]methyl]-3-(3-fluorophenyl)pyrazol-1-yl]benzoic Acid], the MIC amounted to 6.25 µg/mL (≈ 13 µM) in assay [9]; 12.5 µg/mL (≈ 26.1 µM) in assay [1]; 6.25 µg/mL (≈ 13 µM) in assay [2]; 6.25 µg/mL (≈ 13 µM) in assay [3]; 12.5 µg/mL (≈ 26.1 µM) in assay [4]; 12.5 µg/mL (≈ 26.1 µM) in assay [7]. In addition, the MIC in [6] is 12.5 µg/mL (≈ 26.1 µM); in assay [11], 3.12 µg/mL (≈ 6.52 µM). The “activity against A. baumannii strains (in words)” value in assay [10] is “moderate activity”.

Turning to `O=C(O)c1ccc(-n2cc(/C=N/Nc3ccc(Cl)cc3Cl)c(-c3cccc(F)c3)n2)cc1` [Compound 12, 4-[4-[(E)-[(2,4-Dichlorophenyl)hydrazono]methyl]-3-(3-fluorophenyl)pyrazol-1-yl]benzoic Acid], the MIC amounted to 3.12 µg/mL (≈ 6.66 µM) in assay [1]; 0.39 µg/mL (≈ 0.831 µM) in assay [2]; 0.78 µg/mL (≈ 1.66 µM) in assay [3]; 3.12 µg/mL (≈ 6.66 µM) in [4]; 3.12 µg/mL (≈ 6.66 µM) in assay [7]; 3.12 µg/mL (≈ 6.66 µM) in assay [6]. Further, in [8], the IC50 entry is “High IC50 values”.

For the compound `CN1CCN(/N=C/c2cn(-c3ccc(C(=O)O)cc3)nc2-c2cccc(F)c2)CC1` [Compound 21, 4-[3-(3-Fluorophenyl)-4-[(E)-(4-methylpiperazin-1-yl)iminomethyl]pyrazol-1-yl]benzoic Acid], the “activity against the tested strains (in words)” value in assay [12] is given as “completely ceased the activity”. Besides, the “membrane disruption ability (ratio of PI to SYTO-9 signals)” value in [13] was “better membrane disruption ability than the positive control”.

As for `CN(/N=C/c1cn(-c2ccc(C(=O)O)cc2)nc1-c1ccc(F)cc1)c1ccccc1` [Compound 22, 4-[3-(4-Fluorophenyl)-4-[(E)-[methyl(phenyl)hydrazono]methyl]pyrazol-1-yl]benzoic Acid], the MIC in [1] was determined as 12.5 µg/mL (≈ 30.2 µM); in assay [2], 6.25 µg/mL (≈ 15.1 µM); in [3], 12.5 µg/mL (≈ 30.2 µM); in assay [4], 12.5 µg/mL (≈ 30.2 µM); in [7], 12.5 µg/mL (≈ 30.2 µM). In addition, the “activity against the tested strains (in words)” value in assay [12] is listed as “moderate activity”. Besides, in assay [13], the “membrane disruption ability (ratio of PI to SYTO-9 signals)” value is “better membrane disruption ability than the positive control”.

For the compound `O=C(O)c1ccc(-n2cc(/C=N/N(c3ccccc3)c3ccccc3)c(-c3ccc(F)cc3)n2)cc1` [Compound 23, 4-[4-[(E)-(Diphenylhydrazono)methyl]-3-(4-fluorophenyl)pyrazol-1-yl]benzoic Acid], the MIC in [1] is 1.56 µg/mL (≈ 3.27 µM); in assay [2] it was 0.78 µg/mL (≈ 1.64 µM); in assay [3], 1.56 µg/mL (≈ 3.27 µM); in assay [6], 3.12 µg/mL (≈ 6.56 µM). Moreover, the “MIC Values Se” value in assay [7] (NA = No Activity) was “no activity”. Moreover, the IC50 entry in [8] was “High IC50 values”. The “MIC Values Bs” value in assay [5] (Table 2) was determined as 1.56 µg/mL (≈ 3.27 µM).

For Colistin [reference compound], the “MIC Ab47” value in assay [9] (NA = No Activity) amounted to 1.56 µg/mL. Further, the “MIC Ab05” value in assay [14] worked out at 3.125 µg/mL. The “MIC Ab06” value in [11] (NA = No Activity) turned out to be 3.125 µg/mL.
